Assay results as given in ChEMBL document CHEMBL1126882, “Orally active central dopamine and serotonin receptor ligands: 5-, 6-, 7-, and 8-[[trifluoromethyl)sulfonyl]oxy]-2-(di-n-propylamino)tetralins and the formation of active metabolites in vivo” (J Med Chem, 1993).
Activity calls are given as the source filed them. The calls are words filed in the database; no cut-off is given here.

Legend:
[1] = target: T1, 5-hydroxytryptamine receptor 1A (Rattus norvegicus, UniProt P19327); test: Binding affinity against 5-hydroxytryptamine 1A receptor in homogenated rat brain tissue, using by [3H]8-OH-DPAT as radioligand; format: tissue-based
T1 sequence (P19327 whole entry): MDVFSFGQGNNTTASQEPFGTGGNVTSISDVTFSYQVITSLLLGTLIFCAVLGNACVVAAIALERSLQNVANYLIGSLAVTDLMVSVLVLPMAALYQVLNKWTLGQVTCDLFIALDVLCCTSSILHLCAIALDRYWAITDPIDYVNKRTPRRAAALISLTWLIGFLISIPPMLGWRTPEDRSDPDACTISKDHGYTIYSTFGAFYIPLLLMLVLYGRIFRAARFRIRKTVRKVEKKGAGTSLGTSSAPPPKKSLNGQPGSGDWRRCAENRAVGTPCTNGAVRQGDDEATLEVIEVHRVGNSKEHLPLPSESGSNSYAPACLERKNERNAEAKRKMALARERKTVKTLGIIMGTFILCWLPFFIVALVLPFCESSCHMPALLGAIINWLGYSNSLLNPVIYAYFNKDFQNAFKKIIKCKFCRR
In short: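 Rat brain homogenate was washed and preincubated in 50 mM Tris (pH 8.0) containing NaCl, CaCl2 and MgCl2, plus 10 μM pargyline. Nonspecific binding was defined with 10 μM 5-HT. Six drug concentrations (10⁻⁴-10⁻⁹ M) were tested, triplicate or single run. IC50 came from a semilog plot with linear regression.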

Rattus norvegicus [2] = species: Rattus norvegicus; test: DA agonist induced behavior was charecterised by increased locomotion, sniffing and licking.+ indicates low intensity of behavioral effect; format: functional, organism-based
In short: (§1)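 Male Sprague-Dawley rats (200-300 g) given reserpine 5 mg/kg sc in the neck 18 h before testing. The test compound, in 0.9% saline, was given sc in the neck (n = 4-5). Rats were placed singly in photocell motility meters right after dosing. Counts were recorded over 30 min, alongside gross behavioural observation of 5-HT and DA signs. Statistics: ANOVA with Fischer's PLSD versus reserpine controls.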

Rattus norvegicus [3] = test: Effective dose for half-maximal decrease in the accumulation of 5-hydroxytryptophan (5-HTP) in reserpinized rat brain striatal area by sc administration; Inactive; format: functional, organism-based
In short: (§2)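 Male Sprague-Dawley rats (200-300 g) got reserpine 5 mg/kg sc 18 h before. The test drug (saline) was given sc or po (po rats fasted 18 h), with NSD 1015, 30 min before decapitation. DOPA and 5-HTP in limbic, striatal and hemispheral tissue were measured by HPLC-ED. ED50 (half-maximal decrease) was taken from 4-6-dose curves, with deviation estimated graphically from SEM.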

[4] = target: T2, Dopamine receptor (Rattus norvegicus) (UniProt P25115+P19020+P30729+P18901+P61169); test: Effective dose for half-maximal decrease in the accumulation of DOPA in reserpinized rat brain limbic area by sc administration; format: functional, organism-based; in short: as §2
Rattus norvegicus [5] = test: Effective dose for half-maximal decrease in the accumulation of 5-hydroxytryptophan (5-HTP) in reserpinized rat brain limbic area by sc administration; Inactive; format: functional, organism-based; in short: as §2
D(2) dopamine receptor [6] = target: T3, D(2) dopamine receptor (Rattus norvegicus, UniProt P61169); test: Binding affinity against dopamine receptor D2 in homogenated rat brain tissue, using by ([3H]N00437) as radioligand; format: tissue-based
T3 sequence (P61169 whole entry): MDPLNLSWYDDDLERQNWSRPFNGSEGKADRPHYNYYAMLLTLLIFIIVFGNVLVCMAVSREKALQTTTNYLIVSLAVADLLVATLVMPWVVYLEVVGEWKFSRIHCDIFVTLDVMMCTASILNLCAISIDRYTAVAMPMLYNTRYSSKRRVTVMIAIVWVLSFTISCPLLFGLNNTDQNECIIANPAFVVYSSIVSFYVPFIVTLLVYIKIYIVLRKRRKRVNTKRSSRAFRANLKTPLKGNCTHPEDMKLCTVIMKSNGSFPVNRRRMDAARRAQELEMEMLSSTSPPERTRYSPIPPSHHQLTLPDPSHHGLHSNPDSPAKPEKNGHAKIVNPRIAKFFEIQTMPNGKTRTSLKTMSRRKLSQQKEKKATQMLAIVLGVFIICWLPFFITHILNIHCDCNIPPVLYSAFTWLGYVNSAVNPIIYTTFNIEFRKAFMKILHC
In short: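 Striata from male Wistar rats were washed in Tris (pH 7.5) containing EDTA, KCl and CaCl2. Tissue (1.25 mg original) was incubated with 0.2 nM [3H]-N-0437 (final) for 90 min at 25 °C, then filtered and counted by scintillation. Nonspecific binding was defined with 1 μM 6,7-ADTN. IC50 was read from a hand-fitted sigmoid curve, in triplicate.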

Rattus norvegicus [7] = test: Effective dose for half-maximal decrease in the accumulation of 5-hydroxytryptophan (5-HTP) in reserpinized rat brain hemispheral area by sc administration; Inactive; format: functional, organism-based; in short: as §2
D(2) dopamine receptor [8] = target: T3, D(2) dopamine receptor; test: Binding affinity against dopamine receptor D2 in rat brain tissue using [3H]spiperone; format: tissue-based
In short: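 Rat striatal membranes were prepared in 50 mM potassium phosphate (pH 7.4). They were incubated with 0.5 nM [3H]spiperone (3 mg original tissue) for 10 min at 37 °C. Specific binding was defined with 10 μM 6,7-ADTN. Six drug concentrations (10⁻⁴-10⁻⁹ M) were tested, in triplicate or in a single experiment.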

[9] = target: T2, Dopamine receptor (Rattus norvegicus); test: Effective dose for half-maximal decrease in the accumulation of DOPA in reserpinized rat brain hemispheral area by sc administration; Inactive; format: functional, organism-based; in short: as §2
[10] = target: T2, Dopamine receptor (Rattus norvegicus); test: Effective dose for half-maximal decrease in the accumulation of DOPA in reserpinized rat brain striatal area by sc administration; format: functional, organism-based; in short: as §2
Rattus norvegicus [11] = test: post-synaptic agonistic effects by increase in locomotor activity at the dose of 12.5 umol/kg, sc in reserpinized rat (p<0.005); format: functional; in short: as §1
Rattus norvegicus [12] = test: Effective dose for half-maximal decrease in the accumulation of 5-hydroxytryptophan (5-HTP) in reserpinized rat brain striatal area by sc administration; partial response at the highest dose tested; format: functional, organism-based; in short: as §2
[13] = target: T2, Dopamine receptor (Rattus norvegicus); test: Effective dose for half-maximal decrease in the accumulation of DOPA in reserpinized rat brain limbic area by sc administration; partial response at the highest dose tested; format: functional, organism-based; in short: as §2
Rattus norvegicus [14] = test: Effective dose for half-maximal decrease in the accumulation of 5-hydroxytryptophan (5-HTP) in reserpinized rat brain limbic area by sc administration; partial response at the highest dose tested; format: functional, organism-based; in short: as §2
[15] = target: T2, Dopamine receptor (Rattus norvegicus); test: Effective dose for half-maximal decrease in the accumulation of DOPA in reserpinized rat brain striatal area by sc administration; partial response at the highest dose tested; format: functional, organism-based; in short: as §2
[16] = Effective dose for half-maximal decrease in the accumulation of 5-hydroxytryptophan (5-HTP) in reserpinized rat brain limbic area by sc administration; format: functional; in short: as §2
[17] = Effective dose for half-maximal decrease in the accumulation of 5-hydroxytryptophan (5-HTP) in reserpinized rat brain striatal area by sc administration; format: functional; in short: as §2
Rattus norvegicus [18] = species: Rattus norvegicus; test: 5-HT behavioral syndrome was determined by observing flat body posture and forepaw threading in rat.++ indicates […] intensity of behavioral effect; format: functional, organism-based; in short: as §1
[19] = target: T2, Dopamine receptor (Rattus norvegicus); test: Effective dose for half-maximal decrease in the accumulation of DOPA in reserpinized rat brain hemispheral area by sc administration; partial response at the highest dose tested; format: functional, organism-based; in short: as §2
Rattus norvegicus [20] = test: post-synaptic agonistic effects by increase in locomotor activity at the dose of 50 umol/kg, sc in reserpinized rat (p<0.005); format: functional
[21] = Effective dose for half-maximal decrease in the accumulation of 5-hydroxytryptophan (5-HTP) in reserpinized rat brain hemispheral area by sc administration; format: functional; in short: as §2
[22] = target: T2, Dopamine receptor (Rattus norvegicus); test: Effective dose for half-maximal decrease in the accumulation of DOPA in reserpinized rat brain striatal area by po administration; partial response at the highest dose tested; format: functional, organism-based; in short: as §2
[23] = Effective dose for half-maximal decrease in the accumulation of 5-hydroxytryptophan (5-HTP) in reserpinized rat brain striatal area by po administration; format: functional; in short: as §2
[24] = Effective dose for half-maximal decrease in the accumulation of 5-hydroxytryptophan (5-HTP) in reserpinized rat brain limbic area by po administration; format: functional; in short: as §2
[25] = Area under curve ratio was determined (po/iv); format: functional
In short: (§3)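 Male Sprague-Dawley rats (300 g) with arterial catheters were dosed 24 h after surgery. Doses: 40 μmol/kg po by gavage and 5 μmol/kg iv, or 20 po and 1 iv. Po rats were fasted 18 h. Blood was sampled from 5 min to 12 h and measured by GC-MS after extraction at pH 11 against an internal standard, samples in duplicate. AUC po/iv came from n = 4 per route. Half-life was read graphically from the oral elimination phase.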

[26] = target: T2, Dopamine receptor (Rattus norvegicus); test: Effective dose for half-maximal decrease in the accumulation of DOPA in reserpinized rat brain hemispheral area by po administration; format: functional, organism-based; in short: as §2
[27] = Half-lives were estimated from the elimination phase of the blood conc-time curve after oral administration; format: ADME, organism-based; conditions: whole blood; in short: as §3
[28] = target: T2, Dopamine receptor (Rattus norvegicus); test: Effective dose for half-maximal decrease in the accumulation of DOPA in reserpinized rat brain limbic area by po administration; partial response at the highest dose tested; format: functional, organism-based; in short: as §2
[29] = Effective dose for half-maximal decrease in the accumulation of 5-hydroxytryptophan (5-HTP) in reserpinized rat brain hemispheral area by po administration; format: functional; in short: as §2
Rattus norvegicus [30] = test: post-synaptic agonistic effects by increase in locomotor activity at the dose of 2.2 umol/kg, sc in reserpinized rat; format: functional

| Compound | Ki [1] [nM] | Behavioral syndrome (Rattus norvegicus [2]) | ED50 (Rattus norvegicus [3]) | ED50 (Rattus norvegicus [5]) | ED50 (Rattus norvegicus [7]) | Ki (D(2) dopamine receptor [8]) [nM] | ED50 [9] | ED50 [13] | ED50 [15] | ED50 [16] [µmol/kg] | ED50 [17] [µmol/kg] | Counts/30 (Rattus norvegicus [20]) [min] | ED50 [21] [µmol/kg] | other results |
| --- | --- | --- | --- | --- | --- | --- | --- | --- | --- | --- | --- | --- | --- | --- |
| CCCN(CCC)C1CCc2cc(OS(=O)(=O)C(F)(F)F)ccc2C1 (stereo unspecified) | 16000 | Partially active | inactive | inactive | inactive | 1570 | inactive | – | – | – | – | – | – | ED50 [4]: 2 µmol/kg; Ki (D(2) dopamine receptor [6]): 99 nM; ED50 [10]: 1.3 µmol/kg; Counts/30 (Rattus norvegicus [11]): 80 min |
| CCCN(CCC)C1CCc2ccc(OC)cc2C1 (stereo unspecified) | – | – | – | – | inactive | – | inactive | Weak activity | Weak activity | – | – | – | – | ED50 (Rattus norvegicus [12]): Weak activity; ED50 (Rattus norvegicus [14]): Weak activity |
| CCCNC1CCc2cccc(OS(=O)(=O)C(F)(F)F)c2C1 (stereo unspecified) | 3.8 | – | – | – | – | 1360 | – | Weak activity | Weak activity | 1.2 | 0.8 | 120 | 1.1 | Behavioral syndrome (Rattus norvegicus [18]): Active; ED50 [19]: Weak activity |
| CCCN(CCC)C1CCc2cccc(OS(=O)(=O)C(F)(F)F)c2C1 (stereo unspecified) | 9.6 | Partially active | – | – | – | 670 | inactive | Weak activity | Weak activity | 5.9 | 15 | 110 | 10 | ED50 [22]: Weak activity; ED50 [23]: 1.5 µmol/kg; ED50 [24]: 1.2 µmol/kg; Ratio [25]: 11.2; ED50 [26]: 30 µmol/kg; half-life [27]: 1.5 h; ED50 [28]: Weak activity; ED50 [29]: 1.2 µmol/kg |
| CCCN(CCC)[C@@H]1CCc2ccc(O)cc2C1 | 3260 | – | inactive | inactive | inactive | – | – | – | – | – | – | – | – | Behavioral observation (Rattus norvegicus [2]): Partially active; Counts/30 (Rattus norvegicus [30]): 100 counts/30 min |
